Experimental data: paper PMC6939458 (Cancer cell, 2019)
Several values for one entry are separate records, joined by “and”; a condition that tells them apart may be missing. Equal entries are not always repeated.

Experiments:
[1] = target: T1, MYC (Homo sapiens, UniProt P01106); test: STD NMR, MYC; assay type: binding; conditions: 975 phosphate analog 100 μM, G5 200 μM
Outline: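 Buffer: 50 mM HEPES, 500 mM NaCl, 10 mM β-mercaptoethanol, 5% glycerol, 30 mM imidazole. Ligand spectra recorded with and without each protein individually.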
Target sequence in this assay (P01106 368-454): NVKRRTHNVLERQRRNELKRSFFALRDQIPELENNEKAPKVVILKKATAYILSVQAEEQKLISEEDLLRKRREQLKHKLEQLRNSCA

[2] = target: HIF-1α (Homo sapiens, UniProt Q16665); test: Biotinylated compound pull down, HIF-1α; assay type: binding; conditions: cell lysates
Outline: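 A biotin-conjugated test compound was used as bait. Nuclear complexes came from exponentially growing PC3 and P493–6 cells, extracted with a nuclear complex co-IP kit. The pull-down ran in low co-IP buffer with NaCl added to a final 150 mM.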

[3] = target: T1, MYC; test: Biotinylated compound pull down, MYC; assay type: binding; conditions: for competition of MYC binding to Biotin-361: PC3 cell lysate, excess competitor
Outline: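 Nuclear extract from PC3 cells prepared with a nuclear co-IP kit in low co-IP buffer at 150 mM NaCl final. Extract pre-cleared on streptavidin beads 1 hr at 4 °C. About 100 μg extract incubated overnight at 4 °C on a rotator with 1 to 10 μM biotinylated test compound, 10 μM D-biotin or DMSO. Recombinant MYC (0.5 μg) run the same way in buffer with 1% BSA, without pre-clearing. Bound MYC detected by Western blot. For competition, lysate pre-treated with competitor before biotin probe (5 μM).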
Target sequence in this assay (P01106 16-454): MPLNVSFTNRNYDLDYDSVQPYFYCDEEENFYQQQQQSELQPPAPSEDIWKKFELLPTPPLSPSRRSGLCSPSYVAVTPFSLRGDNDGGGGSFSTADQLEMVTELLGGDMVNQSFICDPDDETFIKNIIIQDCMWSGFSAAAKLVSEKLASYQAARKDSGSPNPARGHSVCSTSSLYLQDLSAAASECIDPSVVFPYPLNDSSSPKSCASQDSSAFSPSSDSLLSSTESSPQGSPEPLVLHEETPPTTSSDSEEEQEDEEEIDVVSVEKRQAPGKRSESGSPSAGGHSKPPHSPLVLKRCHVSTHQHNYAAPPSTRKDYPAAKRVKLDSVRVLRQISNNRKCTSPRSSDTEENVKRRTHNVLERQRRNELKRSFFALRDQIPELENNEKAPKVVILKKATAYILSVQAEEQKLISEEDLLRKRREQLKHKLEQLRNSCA

[4] = Pharmacokinetics of 975 in CD-1 mice; conditions: male, CD-1, mouse, in vivo, po
[5] = system: MycCaP tumor allografts; test: MycCaP allograft/xenograft mouse model; assay type: in vivo
Outline: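 Male FVB (allograft) or NSG (xenograft) mice, 6–8 weeks, ~25 g, acclimated >4 days. Injected s.c. in flanks with 1 × 10⁶ MycCaP E-box-luciferase cells in 100 μl Matrigel. Tumors followed by caliper ((length × width × width)/2) and by bioluminescent imaging after i.p. substrate injection. Body weight recorded. Tumor tissue assessed by H&E and immunofluorescence for Ki67, MYC pT58 and PD-L1.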

[6] = system: MV-411 AML xenografts; test: MV-411 AML xenograft; assay type: in vivo, mouse
Outline: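 Immunodeficient mice were inoculated with 5×10⁶ MV-411 cells in PBS:matrigel 1:1. They were randomised by tumour volume at ~200 to 500 mm³ and dosed with vehicle, test compound, or test compound plus Ara-C, 5 days a week for 3 weeks. Calipers were read twice weekly and volume was taken as (length × width × width)/2. Body weight was monitored, n = 4 mice/group, mean ± SEM.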

[7] = target: GSK3β-mediated MYC pT58 (Homo sapiens, UniProt P01106); test: In vitro kinase assay; assay type: biochemical; conditions: 6 μM
Outline: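 Phosphorylation reactions were run in kinase buffer (25 mM Tris-HCl pH 7.5, 5 mM β-glycerophosphate, 2 mM DTT, 0.1 mM sodium vanadate, 10 mM MgCl₂) at room temperature for 2 hr in total.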

[8] = system: MYC transcriptional activity (E-box-luciferase); test: E-box luciferase reporter assay in vitro; assay type: cell-based
Outline: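 MycCaP cells stably carrying either MYC E-box-luciferase reporter or control mCherry-P2A-luciferase vector plated 10000 cells/well. Serial dilution of test compound added the next day; luminescence read by Steady-Glo after 4 hr treatment.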

[9] = Maximum tolerated dose / acute toxicity in mice; assay type: in vivo; conditions: p.o., single dose at 50, 100, 250, 500 or 1000 mg/kg
[10] = system: Lewis Lung Carcinoma (LLC1); test: LLC1 allograft lung cancer mouse model; assay type: in vivo; conditions: 100 mg/kg/day
Outline: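 LLC1 cells (1 × 10⁶) in PBS:matrigel 1:1 were injected subcutaneously into the flanks of female C57BL/6 mice, aged 6–8 weeks. Mice were randomised 3 days after inoculation and given test compound i.p. as 50 mg/kg twice daily (100 mg/kg/day). Tumour growth and body weight were followed, n = 7 mice/group, mean ± SEM.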

[11] = target: MYC353–439 (Homo sapiens, UniProt P01106); test: Fluorescence polarization competition assay against 10074-G5; assay type: binding
[12] = 14-day toxicology in mice; assay type: in vivo, mouse; conditions: 100 mg/kg daily for 14 days, analyzed one week later
[13] = target: T1, MYC; test: Cellular thermal shift assay; assay type: cell-based; conditions: PC3 cells
Outline: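 PC3 cells (70–80% confluent; also PC3 stably expressing Flag-MYCT58A, puromycin 1.5 μg/ml selected) treated with test compound or DMSO for 30 min. Cells washed, resuspended in PBS with protease/phosphatase inhibitors plus the same compound dose, split into 7–10 aliquots (~1 million cells each), heated 2 min at graded temperatures, then 3 min room temperature. Lysates boiled 5 min at 90 °C; MYC quantified by Western blot densitometry to build melt curves.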
Target sequence in this assay (P01106 16-454): as above

[14] = system: MYC; test: Western blot of MYC protein level, stability and phosphorylation in cells; assay type: cell-based, human; conditions: 8 μM
Outline: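 PC3 cells, or PC3 stably expressing Flag-MYC, Flag-MYCT58A or Flag-MYCS62A (lentiviral, 1.5 μg/ml puromycin selection), were used. For stability, cells were pretreated 3 hr with compound or DMSO, then given cycloheximide and harvested at time points. MYC, pT58, pS62, GSK3β and pGSK3β S9 were detected by western blot over a time course. Band intensities were densitometrically quantified.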

[15] = system: MYC-dependent cancer cells; test: Cell viability, MYC-dependent cancer cells; assay type: cell-based; conditions: prostate cancer cells versus PC12, 5 days
Outline: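 Cells were seeded at 1000 to 5000 per well in 96-well plates, depending on cell type. Viable cells were counted, or MTS absorbance was read at 490 nm, 2 to 7 days after treatment. MycCaP, PC3, LNCaP and P493–6 were grown in RPMI1640, SK-N-BE(2) in F12 and MV411 in IMDM, each with 10% heat-inactivated FBS and 1% penicillin-streptomycin.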

[16] = target: MAX(S) (Homo sapiens, UniProt P61244-2 1-151); test: EMSA
[17] = MycCaP allograft, 100 mg/kg/day i.p. for 14 days

Chain of MYC353–439 (P01106 368-454): as the sequence (P01106 368-454) above
Chain of GSK3β-mediated MYC pT58 (P01106 16-454): as the sequence (P01106 16-454) above
Chain of HIF-1α (Q16665 whole entry): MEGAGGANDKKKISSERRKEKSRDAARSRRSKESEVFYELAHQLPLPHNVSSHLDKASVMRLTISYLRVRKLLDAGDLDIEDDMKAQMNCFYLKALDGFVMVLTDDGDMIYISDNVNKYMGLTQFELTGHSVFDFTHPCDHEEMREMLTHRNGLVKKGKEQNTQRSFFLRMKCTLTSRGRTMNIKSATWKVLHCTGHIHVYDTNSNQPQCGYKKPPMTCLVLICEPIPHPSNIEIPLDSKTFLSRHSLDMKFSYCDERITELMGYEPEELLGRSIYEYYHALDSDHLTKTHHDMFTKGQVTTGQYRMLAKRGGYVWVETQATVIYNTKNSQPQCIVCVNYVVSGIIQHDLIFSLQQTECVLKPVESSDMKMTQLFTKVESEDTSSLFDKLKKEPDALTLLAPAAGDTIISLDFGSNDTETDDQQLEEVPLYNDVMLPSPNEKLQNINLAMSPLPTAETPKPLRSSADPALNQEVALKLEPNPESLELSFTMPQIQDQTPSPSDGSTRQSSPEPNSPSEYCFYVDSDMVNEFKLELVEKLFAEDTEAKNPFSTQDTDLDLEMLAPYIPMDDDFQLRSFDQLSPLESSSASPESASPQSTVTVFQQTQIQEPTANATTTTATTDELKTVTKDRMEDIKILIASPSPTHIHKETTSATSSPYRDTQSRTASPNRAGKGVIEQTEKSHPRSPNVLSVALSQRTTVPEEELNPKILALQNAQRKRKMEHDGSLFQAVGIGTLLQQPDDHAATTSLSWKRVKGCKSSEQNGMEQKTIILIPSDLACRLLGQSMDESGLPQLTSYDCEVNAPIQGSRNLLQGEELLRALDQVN

O=P(O)(O)OCOc1ccc(-c2cc(C(F)(F)F)n[nH]2)c(O)c1-c1ccc(Cl)c(C(F)(F)F)c1 [975 phosphate analog, ((4’-chloro-6-hydroxy-3’-(trifluoromethyl)-5-(3-(trifluoromethyl)-1H-pyrazol-5-yl)-[1,1’-biphenyl]-2-yl)oxy)methyl dihydrogen phosphate]
binding to MYC by STD NMR [1]: bound to MYC

Cn1nc(C(F)(F)F)cc1-c1ccc(OCCCNC(=O)CCOCCOCCOCCOCCOCCOCCNC(=O)CCCC[C@@H]2SCC3NC(=O)NC32)c(-c2cc(C(F)(F)F)cc(C(F)(F)F)c2)c1O (stereo partly drawn) [Biotin-361, N-(3-((6-hydroxy-5-(1-methyl-3-(trifluoromethyl)-1H-pyrazol-5-yl)-3’,5’-bis(trifluoromethyl)-[1,1’-biphenyl]-2-yl)oxy)propyl)-1-(5-((4S)-2-oxohexahydro-1H-thieno[3,4-d]imidazol-4-yl)pentanamido)-3,6,9,12,15,18-hexaoxahenicosan-21-amide]
pull down of HIF-1α [2]: not MAX or another bHLH protein HIF-1α | pull down of recombinant MYC and endogenous MYC ([3]; cell lysates): pulled down

Cn1nc(C(F)(F)F)cc1-c1ccc(OCCNC(=O)CCOCCOCCOCCOCCNC(=O)CCCC[C@@H]2SCC3NC(=O)NC32)c(-c2cc(C(F)(F)F)cc(C(F)(F)F)c2)c1O (stereo partly drawn) [Biotin-975, N-(2-((6-hydroxy-5-(1-methyl-3-(trifluoromethyl)-1H-pyrazol-5-yl)-3’,5’-bis(trifluoromethyl)-[1,1’-biphenyl]-2-yl)oxy)ethyl)-1-(5-((4S)-2-oxohexahydro-1H-thieno[3,4-d]imidazol-4-yl)pentanamido)-3,6,9,12-tetraoxapentadecan-15-amide]
pull down of MYC protein ([3]; 10 μM, PC3 cells): pulled down MYC protein

Cn1nc(C(F)(F)F)cc1-c1ccc(OCc2ccc(Cl)cc2)c(-c2ccc(Cl)c(C(F)(F)F)c2)c1O [Compound 975, 4’-chloro-6-((4-chlorobenzyl)oxy)-3-(1-methyl-3-(trifluoromethyl)-1H-pyrazol-5-yl)-3’-(trifluoromethyl)-[1,1’-biphenyl]-2-ol]
Cmax ([4]; 100 mg/kg): 41500 ng/mL and 74 µM | half-life ([4]; 100 mg/kg): 7 h | Cmax ([4]; 250 mg/kg): 54000 ng/mL and 96 µM | half-life ([4]; 250 mg/kg): 12 h | tumor inhibition, FVB versus NSG mice ([5]; 50 mg/kg twice daily, 3 days): more strongly than in immunodeficient NSG mice | pT58 and PD-L1 levels in tumor tissue ([5]; 100 mg/kg/day i.p. for 14 days): increased pT58 and PD-L1 levels | tumor growth, 975 alone ([5]; 100 mg/kg/day, 2 days on/2 days off): slowed tumor growth | tumor infiltration of immune cells ([5]; CD3+ T cells, B220+ B cells, NKp46+ NK cells, 100 mg/kg/day for 14 days): enhanced tumor infiltration of CD3+ T cells | survival [5, 17]: increased survival | tumor growth [5, 17]: significantly inhibited tumor growth | efficacy as a single agent ([6]; 50 mg/kg/day, 5 days a week): reduced efficacy as a single agent | body weight, combination with Ara-C ([6]; 975 50 mg/kg/day, Ara-C 20 mg/kg/day): no obvious impact on mouse body weight | tumor growth, combination with Ara-C ([6]; 975 50 mg/kg/day, Ara-C 20 mg/kg/day, 5 days a week): synergized with Ara-C | pT58 levels in in vitro kinase assay [7]: directly increased GSK3β-mediated MYC pT58 | E-box-luciferase versus CMV-luciferase activity in vitro [8]: selectively suppressed E-box-luciferase activity | well tolerated single dose, acute toxicity [9]: up to 1000 mg/kg | body weight [10]: no changes in body weight | tumor growth [10]: inhibited tumor growth | Kd [11]: 2500 nM | gross and histological analysis of organs [12]: no obvious pathologic abnormalities | hematology, blood chemistry, kidney and liver function [12]: normal complete blood count and differential, normal blood chemistry, and normal kidney and liver function | MYC target engagement by CETSA ([13]; 8 μM): confirmed MYC target engagement | MYC degradation and phosphorylation on T58 [14]: enhanced MYC degradation and phosphorylation on T58 | cell viability [15]: inhibited cell viability in a MYC-dependent manner

O=[N+]([O-])c1ccc(Nc2ccccc2-c2ccccc2)c2nonc12 [Compound G5, reference compound]
binding to MYC by STD NMR [1]: confirmed interaction | competition of MYC binding to Biotin-361 [3]: competed | thermal stability of MYC protein (CETSA) ([13]; 30 min, 361 4–10 μM, G5 15–60 μM, 360 6 μM): significant thermal destabilization

Cn1nc(C(F)(F)F)cc1-c1ccc(OCOP(=O)(O)O)c(-c2cc(C(F)(F)F)cc(C(F)(F)F)c2)c1O [Phosphate-361, ((6-hydroxy-5-(1-methyl-3-(trifluoromethyl)-1H-pyrazol-5-yl)-3’,5’-bis(trifluoromethyl)-[1,1’-biphenyl]-2-yl)oxy)methyl dihydrogen phosphate]
competition of MYC binding to Biotin-361 [3]: competed

B1: HEX E-box oligo (dsDNA)
DNA 1: CACCCGGTCACGTGGCCTACAC
DNA 2: GTGTAGGCCACGTGACCGGGTG
binding result [16]: no binding
